Measured values from different studies.
Compare with care: the assays were run in different laboratories.
Read-out: cell growth or viability

`Cc1nc(Nc2ccc3c(c2)C(C)(C)C(=O)N3)c2ccccc2n1` gave an IC50 of 14.8 µM (B16; MTT).
The IC50 of `Cc1sc2c(c1C)C(c1ccc(Cl)cc1)=N[C@@H](CC(=O)NCCCCCCCCNC(=O)COc1cccc3c1C(=O)N(C1CCC(=O)NC1=O)C3=O)c1nnc(C)n1-2` (stereo partly drawn) is reported as 0.27 µM (BXPC-3; ATP luminescence).
For `O=C(O)c1cccnc1Nc1cccc(C(F)(F)F)c1`, the GI50 was over 30 µM (BXPC-3; SRB; 48 h).
`Nc1ccc(/C=C/C(=O)NCc2cc3cc(-c4ccc(C(=O)N5CCC(F)(F)CC5)cc4)cc(-c4ccc(F)cc4)c3o2)cn1` has an IC50 of over 20 µM (BXPC-3; CCK-8; 72 h).
The IC50 of `COc1cc2c3c(n(CCCNCCO)c(=O)c2cc1OC)-c1nc2c(cc1C3=O)OCO2` is reported as 0.022 µM (RD-ES; MTS; 72 h).
The GI50 of `C=CC(=O)c1cccnc1Nc1cccc(C(F)(F)F)c1` is reported as 17.5 µM (BXPC-3; SRB; 48 h).
`Cc1nc(Nc2ccc3c(c2)CC(=O)N3)c2ccccc2n1` has an IC50 of 3.13 µM (B16; MTT).
The IC50 of `COc1cc2c3c(n(CCCn4ccnc4)c(=O)c2cc1OC)-c1nc2c(cc1C3=O)OCO2` is reported as 0.18 µM (RD-ES; MTS; 72 h).
`Cc1nc(Nc2ccc3c(c2)/C(=C/c2ccccc2)C(=O)N3C)c2ccccc2n1` gave an IC50 of 3.56 µM (B16; MTT).
The EC50 of `C=CC(=O)NC1CCN(c2ncc3ncnc(Nc4ccc(Oc5ccc6c(c5)ncn6C)c(C)c4)c3n2)CC1` is reported as 0.108 µM (JHH-4).
`O=C(O)c1ccccc1Nc1cccc(C(F)(F)F)c1` gave a GI50 of over 30 µM (BXPC-3; SRB; 48 h).
With `Nc1ccc(/C=C/C(=O)N2CCc3c(oc4c(-c5ccc(F)cc5)cc(-c5ccc(C(=O)N6CCOCC6)nn5)cc34)C2)cn1` the IC50 was over 20 µM (BXPC-3; CCK-8; 72 h).
